How the values were obtained:
[1] = folding enthalpy; higher = less favourable; fluorescence melt of hairpins on a sequencing array, two-state fit; details: sodium 0.088 M
Summary of the method: (§1)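 Melting temperature and folding enthalpy were obtained by bootstrapped two-state fitting. Fits used Cy3 fluorescence of library hairpins with annealed Cy3 and quencher oligos on a sequenced MiSeq flow cell, imaged in 50 mM Na-HEPES pH 8.0, 25 mM NaCl in 2.5 °C steps up to 60 °C and normalised to pre-quench Cy3 and control constructs. Four replicates were combined by inverse-variance weighting, and fitted temperatures were raised by 9.35 °C to match UV melts.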

[2] = melting temperature; fluorescence melt of hairpins on a sequencing array, two-state fit, raised by 9.35 °C to match UV melts; details: sodium 0.088 M
Summary of the method: as §1

Row | Sequence | folding enthalpy [1] | Tm [2]
1 | CGTCGCGGAAACGCAACG (((.(((....))).))) | -28.8 kcal/mol | 50.5 °C
2 | GCCGACGAAAGTCCAGGC ((((((....)))..))) | -25.2 kcal/mol | 51.7 °C
3 | GAGCAAGCGAAAGCTCTC (((..(((....)))))) | -11.6 kcal/mol | 35.1 °C
4 | GATCCACACCTGGATC ((((((....)))))) | -44.8 kcal/mol | 51 °C
5 | GCTATGGGAAACCATGGC ((.((((....)))).)) | -41 kcal/mol | 50.9 °C
6 | GGAGTCGAAAGACCTCC ((((((....))).))) | -24.5 kcal/mol | 50 °C
7 | GCTTGGGGAAACCTGAGC (((..((....))..))) | -30.3 kcal/mol | 40 °C
8 | GATCAGCTACTGATC ((((((...)))))) | -35.2 kcal/mol | 49.1 °C
9 | CGCCCGGAAACGGGTGCG ((((((....)))..))) | -10.7 kcal/mol | 57.5 °C
10 | GTTGCGGGAAACTGCAGC (.(((.(....).))).) | -15.8 kcal/mol | 45 °C
11 | GACCCCGGAAACGGGATC ((.((((....)))).)) | -16.3 kcal/mol | 45.8 °C
12 | GCTGGCTCGAAAGAGAGC (((..(((....)))))) | -11.1 kcal/mol | 36.9 °C
13 | GTTTTAGGAAACTAAAGC (.(((((....))))).) | -15 kcal/mol | 31.5 °C
14 | GGATCACGAAAGTGCTCC (((.(((....))).))) | -27.4 kcal/mol | 49.4 °C
15 | GCGATCCCTCGC ((((....)))) | -24.1 kcal/mol | 49.8 °C
16 | GTTGGCGGAAACGCTAGC (.(.(((....))).).) | -13.2 kcal/mol | 34.5 °C
17 | GGAGTCGAAAGACTATCC ((((((....)))..))) | -13.8 kcal/mol | 32.9 °C
18 | CGTAGCGGAAACGCACG (((.(((....)))))) | -22.2 kcal/mol | 53.1 °C
19 | GATCGAGGCTCGATC ((((((...)))))) | -42.1 kcal/mol | 55.5 °C
20 | GTCTATCGAAAGATGAC (((.(((....)))))) | -27.1 kcal/mol | 42 °C
21 | GTAGCCGAAAGGCTGTAC ((((((....)))..))) | -9.24 kcal/mol | 31.2 °C
22 | GAATTTGGAAACAAATCC (.(((((....))))).) | -13.9 kcal/mol | 29.2 °C
23 | GACTCCGAAAGGACTGTC ((((((....)))..))) | -15.7 kcal/mol | 32.7 °C

Row | Sequence | folding enthalpy [1] | Tm [2]
24 | GGACTCGAAAGAGGATCC ((((((....)))..))) | -17.9 kcal/mol | 37 °C
25 | GGATACGAAAGTAATTCC ((((((....)))..))) | -12 kcal/mol | 27.7 °C
26 | GATCTATTTTAGATC ((((((...)))))) | -32.7 kcal/mol | 41.7 °C
27 | CCTATGAAAATAGG (((((....))))) | -14.2 kcal/mol | 41.2 °C
28 | GATCGCCAGGGCGATC ((((((....)))))) | -31 kcal/mol | 68.3 °C
29 | GCAGAGCGAAAGCCGTGC (((..((....))..))) | -16.4 kcal/mol | 42.1 °C
30 | GATCCCGGAAACGAGATC ((((.((....)).)))) | -29.6 kcal/mol | 41.7 °C
31 | GCTTTACGAAAGTAAGC (((.(((....)))))) | -22.7 kcal/mol | 46.2 °C
32 | GCACAGGGAAACCCGTGC ((((.((....)).)))) | -36.8 kcal/mol | 55.4 °C
33 | GCTCTCGAAAGAGTGAGC ((((((....)))..))) | -26 kcal/mol | 41.6 °C
34 | GGACCTGGAAACAGATCC (((.(((....))).))) | -28.7 kcal/mol | 40.2 °C
35 | GTTCACGGAAACATGAAC (((((.(....).))))) | -21.1 kcal/mol | 36.6 °C
36 | GCGGACGAAAGTCACCGC ((((((....)))..))) | -29.5 kcal/mol | 51.5 °C
37 | AGTGAGAAATCACT (((((....))))) | -15.7 kcal/mol | 38.5 °C
38 | GGCCACCGAAAGGTTGCC (((.(((....))).))) | -44.3 kcal/mol | 58.1 °C
39 | GATCCTTGTAGGATC ((((((...)))))) | -34.4 kcal/mol | 55.1 °C
40 | GCGAAGTTCGC ((((...)))) | -17 kcal/mol | 46.4 °C
41 | GCACAAGCGAAAGCTTGC (((..(((....)))))) | -7.33 kcal/mol | 37.8 °C
42 | GCGGGACGAAAGTCCGC (((.(((....)))))) | -23.1 kcal/mol | 69.2 °C
43 | CGGATCGGAAACGACCG (((.(((....)))))) | -28.2 kcal/mol | 49.8 °C
44 | GATGCCGGAAACGGCACC (.(((((....))))).) | -9.72 kcal/mol | 44.5 °C
45 | GCTAATCGAAAGATAGC (((.(((....)))))) | -26.4 kcal/mol | 44.6 °C
46 | GTCTACGAAAGTACTGAC ((((((....)))..))) | -10.8 kcal/mol | 28.9 °C

Row | Sequence | folding enthalpy [1] | Tm [2]
47 | GGGCCCGAAAGGGTACCC ((((((....)))..))) | -15.1 kcal/mol | 57.3 °C
48 | GATCGGCTGCCCGATC ((((((....)))))) | -31.2 kcal/mol | 56.2 °C
49 | GACGTAGGAAACCACGTC (((((.(....).))))) | -29.5 kcal/mol | 47.2 °C
50 | GCCATGGGAAACCGTGGC ((((.((....)).)))) | -40.6 kcal/mol | 59 °C
51 | GCGCTCGAAAGAGGCGC ((((((....))).))) | -29.2 kcal/mol | 67.4 °C
52 | GGCCGCGAAAGCGTCGCC ((((((....)))..))) | -16.7 kcal/mol | 55.9 °C
53 | GCTTTGCGAAAGCACTGC ((..(((....)))..)) | -17.5 kcal/mol | 43 °C
54 | GATCACTCTGGTGATC ((((((....)))))) | -39.8 kcal/mol | 58.8 °C
55 | GTAACTGGAAACAGTTGC (.(((((....))))).) | -26.6 kcal/mol | 47.4 °C
56 | CGGAAACGGAAACGTCCG (((..(((....)))))) | -22.9 kcal/mol | 41.1 °C
57 | GATCCTCACGAGGATC ((((((....)))))) | -43.3 kcal/mol | 54.8 °C
58 | GATCTTCACGAAGATC ((((((....)))))) | -40.1 kcal/mol | 49.2 °C
59 | GCAGAACGAAAGTTTTGC (((.(((....))).))) | -40.9 kcal/mol | 52.1 °C
60 | GGCTCCGAAAGGACGGCC ((((((....)))..))) | -20.8 kcal/mol | 51.2 °C
61 | GATCACCCAGTGATC ((((((...)))))) | -38.1 kcal/mol | 57.2 °C
62 | GATCTCAGGTGAGATC ((((((....)))))) | -32.2 kcal/mol | 53.6 °C
63 | GCCAGATCGAAAGATGGC (((..(((....)))))) | -27.4 kcal/mol | 48.2 °C
64 | GTCTGCGAAAGCATCGAC ((((((....)))..))) | -14.8 kcal/mol | 33.6 °C
65 | GTTTGCGAAAGCATAAC ((((((....))).))) | -17.3 kcal/mol | 43 °C
66 | GTTCTCGAAAGAGTCAAC ((((((....)))..))) | -10.2 kcal/mol | 23.2 °C
67 | GCCCTTCGAAAGAATGGC (((.(((....))).))) | -34.3 kcal/mol | 47.4 °C
68 | GTGTCCCGAAAGGGCCAC (((.(((....))).))) | -23.8 kcal/mol | 56.4 °C
69 | GTTAAGCCGAAAGGCAAC (((..(((....)))))) | -10.5 kcal/mol | 32.9 °C

— the array DNA melting data of Ke et al. (doi:10.1101/2024.01.08.574731)
